Data published in ChEMBL document CHEMBL5678817, “FTBMT, a Novel and Selective GPR52 Agonist, Demonstrates Antipsychotic-Like and Procognitive Effects in Rodents, Revealing a Potential Therapeutic Agent for Schizophrenia” (J Pharmacol Exp Ther, 2017).
The source made the active and inactive calls. The calls are words filed in the database; no cut-off is given here.

What was measured:
[1] = tested on: Rattus norvegicus; experiment: Effect on prolactin level in Wistar rat at 1 mg/kg, po […] by immunoassay; assay type: functional, organism-based
Procedure, shortened: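 Male Wistar rats (7 weeks) dosed orally (haloperidol 1 mg/kg among arms) or vehicle. Trunk blood taken into EDTA 1 h later and centrifuged 1600 g, 20 min, 4 °C. Plasma prolactin measured by rat prolactin enzyme immunoassay; n = 4.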

[2] = tested on: Mus musculus; experiment: Antipsychotic activity in methamphetamine-induced hyperactivity in ICR mouse assessed as minimum effective dose administered orally; assay type: functional; conditions: route po, read-out: MED

Structure (SMILES) | Activity [1] | minimal effective dose [2] [mg/kg]
O=C(CCCN1CCC(O)(c2ccc(Cl)cc2)CC1)c1ccc(F)cc1 | Active | –
Cc1cc2c(s1)Nc1ccccc1N=C2N1CCN(C)CC1 [OLANZAPINE] | – | 1
